Source: PubChem (Johns Hopkins Ion Channel Center)
Hits are enriched below; roughly 3.5% of the tested compounds scored in any of these assays.
RGS4 act: RGS4 potentiators or activators, primary screen, cell-based, HEK293 M3R inducible RGS4, calcium flux. AID 463111, 2010. actives 0.92% (n = 310,000). B-score at 10 µM. carbachol calcium flux Fluo4; active compounds read low;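 active means B-score of the integrated calcium signal more than 4 SD below the library mean, with starting fluorescence not abnormally high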;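 further: negative B-score means reduced calcium response which marks RGS4 activation or potentiation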
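Material: M3R-expressing HEK293 line, RGS4 induced by doxycycline | Schedule: Overnight RGS4 induction, 30 min dye load 37 °C, 20 min compound RT | Measured by: Fluo4 fluorescence kinetic imaging of calcium | Read-out: Integrated calcium ratio converted to B score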
MrgX1 ag: agonists of human MrgX1 receptor, primary screen, HEK293 cells, Fluo-4 calcium flux; Fluo-4 calcium fluorescence, agonist mode; active compounds read high; B-score at 10 µM; actives 0.44% (n = 310,000); AID 588627, 2011;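 active means calcium response B-score plate-corrected fluorescence ratio at least 3 library SD, with starting fluorescence B-score inside 5 SD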
Target sequence (Q96LB2 whole entry, looked up): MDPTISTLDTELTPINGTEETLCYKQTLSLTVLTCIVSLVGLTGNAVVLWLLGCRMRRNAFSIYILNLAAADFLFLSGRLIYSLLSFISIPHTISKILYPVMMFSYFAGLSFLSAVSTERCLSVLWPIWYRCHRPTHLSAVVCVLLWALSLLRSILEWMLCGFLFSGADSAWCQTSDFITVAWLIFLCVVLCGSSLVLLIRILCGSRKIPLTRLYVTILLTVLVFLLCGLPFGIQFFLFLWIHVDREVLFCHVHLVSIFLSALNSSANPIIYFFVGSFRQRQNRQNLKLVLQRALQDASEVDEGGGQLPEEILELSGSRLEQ
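Assay system: MrgX1-expressing HEK293 cells / Amount: fifteen thousand cells per well / Doses: test compound in the initial addition of three / Timing: cells plated overnight, dye loaded 0.5 h 37 °C, 0.5 h room temperature / Technique: kinetic calcium dye fluorescence, Fluo-4 NW / Control set: positive and negative controls per plate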
MrgX1 allo act: positive allosteric modulators of MrgX1, primary screen, HEK293 cells, Fluo-4 calcium flux; Mas-related G-protein coupled receptor member X1 (Homo sapiens), Q96LB2; FDSS; active compounds read high; B-score at 10 µM; actives 0.63% (n = 310,000); AID 588675, 2011;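 active means plate-corrected calcium response at least 3 library SD above typical, normal starting fluorescence, not activating the receptor alone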;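 further: compound read alongside a low EC10 to EC30 dose of BAM8-22 agonist; peak minus trough fluorescence over baseline measured at the second addition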
MrgX1 antag: antagonists of human MrgX1 receptor, primary screen, HEK293 cells, Fluo-4 calcium flux; BAM8-22 antagonism; active compounds read low; Mas-related G-protein coupled receptor member X1 (Homo sapiens), Q96LB2; actives 1.3% (n = 310,000); B-score at 10 µM;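 active means calcium-response B-score plate-corrected more than 3 library SD below zero, starting fluorescence within 5 deviations, no agonist response on first addition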;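 further: peak minus trough fluorescence over baseline after final BAM8-22 challenge near maximal dose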
RGS4 inh: RGS4 inhibitors, primary screen, cell-based, HEK293 M3R inducible RGS4, calcium flux | Fluo-4 calcium flux; active compounds read high; triggered by carbachol at its EC20 | B-score at 10 µM | actives 0.45% (n = 310,000);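 active means B-score, a plate-corrected calcium signal, over three deviations above library mean, with baseline fluorescence within five deviations of library mean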;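 further: RGS4 expression induced by doxycycline in cells with stable M3 receptor; B-score is computed from the integrated fluorescence ratio over baseline after carbachol; higher B-score means a larger calcium signal and so more RGS4 inhibition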
Target sequence (P49798 whole entry, looked up): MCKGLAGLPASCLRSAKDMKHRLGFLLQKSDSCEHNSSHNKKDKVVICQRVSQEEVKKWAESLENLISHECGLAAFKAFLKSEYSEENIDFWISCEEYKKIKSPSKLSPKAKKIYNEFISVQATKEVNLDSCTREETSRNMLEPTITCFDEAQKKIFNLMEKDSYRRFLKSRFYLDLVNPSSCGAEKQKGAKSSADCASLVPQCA
MrgX1 antag conf: MrgX1 receptor antagonists, duplicate retest, confirmation, HEK293 cells, Fluo-4 calcium flux; shares compounds with MrgX1 antag; BAM8-22 calcium flux; active compounds read low; remaining BAM8-22 calcium response % of control (active compounds read low), % at 10 µM; actives 19% (n = 2,300);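 active means remaining agonist calcium response no higher than 100% minus 3 SD of agonist-only control wells, with starting fluorescence near control levels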;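 further: agonist BAM8-22 given at a near maximal EC90 to ECmax level; peak minus minimum fluorescence divided by baseline after agonist addition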
HEK293 Ca flux: nonspecific calcium signal in parental HEK293, confirmation, counter-screen for MrgX1 antagonist project, parental HEK293 cells, Fluo-4 calcium flux; shares compounds with MrgX1 antag; Fluo-4 calcium fluorescence, FDSS; fluorescence ratio F(max-min)/F0 at 10 µM; actives 2% (n = 4,000); AID 624111, 2012;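 active means duplicate-averaged calcium fluorescence ratio at least three times the standard deviation of buffer wells, a nonspecific response in parental cells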
HEK293 Ca counter: calcium response in parental HEK293 cells, primary screen, counter-screen for MrgX1 allosteric activator project, cell-based, Fluo-4 calcium flux, duplicate. Fluo-4 fluorescence ratio; active compounds read high. shares compounds with MrgX1 antag. fluorescence ratio F(max-min)/F0 at 10 µM. AID 624114, 2012. actives 0.4% (n = 4,000);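 active means calcium fluorescence ratio, averaged over duplicates, at least 3 SD of the buffer-well ratio, meaning a nonspecific response in receptor-free cells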;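 further: untransfected parental HEK293 lacking MrgX1 used as counterscreen for MrgX1 allosteric activators; fluorescence change taken during the second addition on a kinetic imager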
HEK293 Ca cntr2: calcium response in parental HEK293 cells, primary screen, counter-screen for MrgX1 agonist project, cell-based, Fluo-4 calcium flux, duplicate, agonist mode; shares compounds with MrgX1 antag; Fluo-4 calcium fluorescence (FDSS); active compounds read high; fluorescence ratio F(max-min)/F0 at 10 µM; actives 8.7% (n = 4,000);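 active means calcium fluorescence ratio at least three times the spread of buffer wells, meaning a non-specific response in parental cells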
Numbers without * were called inactive; i = inactive; nt = no result shown.

SMILES	RGS4 act	MrgX1 ag	MrgX1 allo act	MrgX1 antag	RGS4 inh	MrgX1 antag conf	HEK293 Ca flux	HEK293 Ca counter	HEK293 Ca cntr2
c1ccc(Sc2ccccn2)cc1	i	i	i	i	i	nt	nt	nt	nt
COCCN(C(=O)CSc1n[nH]c(-c2ccccc2)n1)c1c(N)n(Cc2ccccc2)c(=O)[nH]c1=O	i	i	i	i	i	nt	nt	nt	nt
COc1ccc2[nH]c3c(c2c1)CCNC3C1CC=C(C)CC1 (centres undefined)	i	i	i	-8.92*	i	i	i	i	i
O=c1oc2ccccc2c2c1SC(C(F)(F)F)C2 (centres undefined)	i	i	i	-5.14*	i	75.7%*	i	i	i
COc1cccc(NC(=O)Nc2ccc3c(c2)N(C)C(=O)CS3)c1	i	i	i	-7.29*	i	42.0%*	i	i	i
COc1ccccc1C(=O)Nc1ccnn1C1CCN(Cc2ccn[nH]2)CC1	i	i	i	i	i	nt	nt	nt	nt
CCOc1ccc(OCC)c(NC(=O)Nc2ccc3c(c2)N(C)C(=O)CS3)c1	i	i	i	-6.35*	i	80.4%*	i	i	i
COc1ccc(OC)c(C(=O)/C=C/c2cccnc2)c1	i	i	i	i	i	nt	nt	nt	nt
CN1C/C(=C\c2ccc(N3CCOCC3)cc2)C(=O)/C(=C/c2ccc(N3CCOCC3)cc2)C1	i	i	i	i	i	nt	nt	nt	nt
Cc1ccc2c(c1)N(C(=O)CCC(=O)NCCCN1CCN(C)CC1)CCO2	i	i	i	-8.72*	i	i	i	i	i
CN1C(=O)CC(N2CCN(CC(N)=O)CC2)C1=O (centres undefined)	i	i	i	-5.62*	i	i	i	i	i
CC(=O)Nc1cc(-c2ccc(F)cc2)[nH]n1	i	i	i	i	i	nt	nt	nt	nt
CCOc1ccc(N(CC(=O)N2CCc3ccccc32)S(=O)(=O)c2c(C)noc2C)cc1	i	i	i	i	i	nt	nt	nt	nt
COC(=O)C1=C(C(=O)OC)[C@@H]2Nc3ccccc3[C@@]23C[C@@H](C(=O)OC)N(C(=O)c2ccco2)C3=N1	i	i	i	i	i	nt	nt	nt	nt
CC1(C)C(C=C(Cl)Cl)C1C(=O)N1CCN(c2ccccc2)CC1 (centres undefined)	i	i	i	-6.59*	i	i	i	i	i
CC(C)(C)n1nnnc1C(c1cc2cc3c(cc2[nH]c1=O)OCO3)N1CCN(c2ccccc2)CC1 (centres undefined)	i	i	i	-6.96*	i	i	i	i	i
CCOc1ccc(-c2nnn(CC(=O)c3cc(OC)ccc3OC)n2)cc1	i	i	i	-4.68*	i	81.1%*	i	i	i
CCOc1cc(/C=C(\C#N)C(=O)Nc2cccc(C(=O)O)c2)cc(Br)c1OC(=O)c1ccc(OC)cc1	-8.12*	i	i	-10.3*	i	i	i	i	49.9*
Cn1c(-c2c(N)n(-c3ccccc3)c3nc4ccccc4nc23)nc2ccccc21	i	i	i	i	i	nt	nt	nt	nt
CC(NC(=O)CSc1nc2ccc(N)cc2s1)c1ccccc1 (centres undefined)	i	i	i	-5.53*	i	i	i	i	i
CCOc1ncccc1C(=O)Nc1nc(SC)ns1	i	i	i	i	i	nt	nt	nt	nt
Cc1cccc(OCCCC(=O)NC2CCCCC2)c1	i	i	i	-6.74*	i	i	i	i	i
O=C1Nc2ccccc2C1=Nc1ccc(F)cc1	i	i	i	i	i	nt	nt	nt	nt
CCc1ccccc1OCC(=O)Nc1ccc(S(N)(=O)=O)cc1	i	i	i	i	i	nt	nt	nt	nt
CCOc1ccccc1N1CCN(C/C=C/c2ccc(N(C)C)cc2)CC1	i	i	i	-4.66*	i	i	i	i	i
SMILES	RGS4 act	MrgX1 ag	MrgX1 allo act	MrgX1 antag	RGS4 inh	MrgX1 antag conf	HEK293 Ca flux	HEK293 Ca counter	HEK293 Ca cntr2
CCn1c(=O)[nH]c2cc(Cl)c(Cl)cc21	nt	i	i	i	nt	nt	nt	nt	nt
Cc1nn(C)c(C)c1CN(Cc1nc(CCC(C)C)no1)C(C)C	i	i	i	-4.63*	i	i	i	i	i
O=C(c1cccc(C(F)(F)F)c1)C1CCCN(C(=O)c2cc(C3CC3)[nH]n2)C1 (centres undefined)	i	i	i	i	i	nt	nt	nt	nt
Cc1[nH]c2ccccc2c1SCCN	i	i	i	-7.46*	i	i	i	i	i
COc1cc(Cl)c(CN2CCCC(CO)(Cc3ccccc3F)C2)cc1OC (centres undefined)	i	i	i	i	i	nt	nt	nt	nt
Cc1cccc(/C=C/C(=O)c2ccc(NC3=NCCCS3)cc2)c1	i	i	i	i	i	nt	nt	nt	nt
CCOC(=O)c1c(NC(=O)c2c(Br)cnn2CC)sc(C)c1C	i	i	i	-7.1*	i	i	i	i	i
